Shown is part of a subset that was picked to be rich in hits.
CHOP inh – CHOP inhibition in unfolded protein response. inhibition, % at 10 µM. actives 3.8% (n = 220,000). AID 2732. CHO-K1 CHOP-promoter luciferase, tunicamycin-induced, 15-18 h;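 active = compounds that reduced the stress-induced luciferase reporter signal by more than about 70% of percent inhibition, limit read from the data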;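 also: 0% = tunicamycin plus vehicle and 100% = wells without tunicamycin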
UCH37 DUB inh – inhibitors of human deubiquitinating enzyme UCH37. purified proteasome/UCH37, Ub-AMC cleavage fluorescence. inhibition, % (test concentration not listed). actives 0.33% (n = 330,000);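 active = mean inhibition over replicate wells above about 20%, limit read from the data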;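 also: 0% = compound-free wells with enzyme and 100% = wells lacking proteasome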
Target sequence (Q9Y5K5 whole entry, looked up): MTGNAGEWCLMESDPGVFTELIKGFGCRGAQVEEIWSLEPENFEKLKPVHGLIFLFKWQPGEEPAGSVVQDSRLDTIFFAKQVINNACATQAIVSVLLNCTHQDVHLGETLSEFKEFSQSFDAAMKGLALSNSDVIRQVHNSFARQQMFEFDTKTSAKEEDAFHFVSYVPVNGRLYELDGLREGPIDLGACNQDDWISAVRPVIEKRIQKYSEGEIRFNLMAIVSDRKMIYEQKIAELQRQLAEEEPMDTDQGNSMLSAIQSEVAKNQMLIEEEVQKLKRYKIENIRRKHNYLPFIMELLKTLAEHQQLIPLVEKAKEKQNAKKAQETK
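Test system – human UCH37 enzyme supplied as purified proteasome complex · Incubation – 30 min preincubation with enzyme, 25 min cleavage at room temperature · Detection – AMC fluorescence from Ub-AMC cleavage, excitation 355 nm, emission 460 nm · Benchmarks – no-proteasome wells (full inhibition) and compound-free wells (no inhibition)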
CTSL1 counter – blocks F. hepatica cathepsin L1 in PFM18AAP counter-screen | recombinant F. hepatica cathepsin L1, Z-Leu-Arg-MCA fluorescence | inhibition, % at 5.96 µM | actives 0.49% (n = 300,000);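 active = inhibition above the mean of all tested compounds plus 3 SD, set per screening campaign, cut at about 17% in these data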;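 also: 0% = plate median of test compound wells and 100% = 1 µM Z-Phe-Ala-diazomethylketone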
CHOP UPR activ – activators of apoptotic arm of unfolded protein response (CHOP); CHO-CHOP luciferase reporter, UPR activation, luminescence; percent of tunicamycin response over DMSO baseline; activation, % at 10 µM; actives 0.34% (n = 330,000); AID 449763;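 active = at 10 µM dose, activation of 40% or more, normalized to positive control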;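 also: 100% = tunicamycin at 10 µg/mL and 0% = DMSO alone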
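Test system: CHO-CHOP cells, stable luciferase reporter of PERK-eIF2a-CHOP signalling | Quantity: 500 CHO-CHOP cells per well | Buffer or medium: F12 plus 10% serum | Compound dosing: 10 µM single point, 0.5% DMSO | Schedule: 6 h compound treatment, 37 °C | Signal: Luciferase luminescence | Control set: Tunicamycin high control, DMSO low control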
XBP1 UPR activ – activators of adaptive arm of unfolded protein response (XBP1) | CHO-XBP1 luciferase reporter, IRE1-XBP1 UPR activation, luminescence; percent of tunicamycin response, DMSO as zero | actives 0.33% (n = 330,000) | AID 463104 | activation, % at 20 µM;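 active = versus positive control, 20 µM dose yields 30% or more activation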;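 also: 100% = tunicamycin at 10 µg/mL and 0% = DMSO only wells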
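Assay system: IRE1-XBP1 luciferase reporter CHO line. Input: 1000 cells/well. Buffer or medium: F12 with 10% serum. Doses: 20 µM, 1% DMSO. Times: overnight seeding at 37 °C, 6 h compound treatment at 37 °C. Technique: Steady-Glo luciferase glow luminescence, 10 min after reagent addition.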
Starred values were filed as active, the others as inactive; . = not tested or not shown.

SMILES | CHOP inh | UCH37 DUB inh | CTSL1 counter | CHOP UPR activ | XBP1 UPR activ
O=C(NN=C1c2ccccc2-c2ccccc21)c1cccc(Br)c1 | 76.6* | 2.1 | 2.2 | 38.6 | 8.5
Clc1ccc(-c2csc(NN=Cc3ccco3)n2)cc1 | . | 1.5 | . | . | .
Cc1cccc(Nc2nc(N)c([N+](=O)[O-])c(NCc3ccco3)n2)c1 | 96.0* | 3.7 | 3.1 | 5.9 | 2.8
C=CCn1c(=O)c2ccc(C(=O)NCc3ccccc3)cc2n(Cc2ccc(Cl)cc2)c1=O | 86.5* | 0.9 | 0.6 | 4.1 | 23.6
O=C(CCl)N1N=C(c2ccco2)CC1c1cccs1 (stereo not drawn) | 90.3* | 3.1 | 26.3* | . | .
O=C(NN=Cc1cccnc1)C(=O)N1CCCCCC1 | . | 3.8 | . | . | .
CCc1nc(SCCO)c2oc3ccccc3c2n1 | 17.4 | 4.4 | -0.5 | 2.1 | 7.8
COc1c(F)c(F)c(C(=O)Nc2ccc(-c3nc4ccccc4[nH]3)cc2)c(F)c1F | 83.3* | -2.9 | -0.1 | 0.8 | -0.5
O=C(NNC(=O)c1ccc(-c2ccccc2)cc1)c1ccccc1 | 80.7* | 5.2 | -7.8 | 5.9 | -2.3
CC(C)On1c(SC(C)C)nc2ccccc2c1=O | 73.2* | 1.2 | 1.8 | -0.3 | 1.0
CCN1C(=O)/C(=C2/Sc3ccccc3N2CC)SC1=Nc1ncn[nH]1 | . | 3.0 | . | . | .
COc1cccc(C(=O)Oc2ccc(C=NNC(=O)c3ccncc3)cc2OC)c1 | . | -13.0 | . | . | .
O=c1[nH]c(NN=Cc2cc3c(cc2[N+](=O)[O-])OCO3)nc2ccccc12 | . | 4.1 | . | . | .
CC(=O)Nc1ccc(OCCOc2ccc(/C=C3/C(=N)N4C=CSC4=NC3=O)cc2)cc1 | -11.9 | 5.4 | 1.9 | 0.0 | 0.3
COc1ccc(-c2cc(C(F)F)n3ncc(C(=O)N4CCCCC4)c3n2)cc1 | 39.3 | -114.2 | 0.7 | 0.8 | 5.1
O=S(=O)(Nc1ccc(Cl)cc1)c1ccc(N2CCOCC2)c(NC(=S)NCCN2CCOCC2)c1 | 80.9* | 4.6 | -4.4 | 1.7 | -2.6
COC(=O)C(C)N(C#N)c1nc(NC(C)C)nc(SC)n1 (stereo not drawn) | 0.0 | 3.5 | 32.0* | 0.1 | -3.8
O=C(COc1ccc(Cl)cc1[N+](=O)[O-])NN=Cc1cccs1 | . | 4.6 | . | . | .
CCc1ccc(S(=O)(=O)/N=C2\C=C(Nc3cccc(C(=O)O)c3)C(=O)c3ccccc32)cc1 | . | . | 50.6* | 4.1 | 0.5
CCOc1ccc(NC(=O)Nc2ccc3nsnc3c2)cc1 | 7.3 | -3.6 | 3.9 | 0.1 | 1.6
CCCSc1nc2c(cnn2-c2ccccc2)c(=O)[nH]1 | 79.8* | 3.9 | 0.0 | -0.6 | 1.7
CC1CCN(S(=O)(=O)c2ccc(Br)s2)CC1 | 75.0* | 3.1 | -3.3 | -0.4 | -1.2
NC(=NN=Cc1cccc([N+](=O)[O-])c1)c1nonc1N | . | 2.2 | . | . | .
COc1cc(C(=O)NN=Cc2sccc2C)cc(OC)c1OC | . | 10.1 | . | . | .
CC(=NN1CCN(c2ccccc2)CC1)c1ccccc1O | . | 4.6 | . | . | .
SMILES | CHOP inh | UCH37 DUB inh | CTSL1 counter | CHOP UPR activ | XBP1 UPR activ
Cc1ccc(-n2ncc3c(=O)n(CC(=O)N4CCN(c5ccccc5)CC4)cnc32)cc1 | 82.2* | 1.7 | 2.4 | 0.1 | -1.7
CCN1/C(=C/C=C/c2oc3ccc4ccccc4c3[n+]2CC)Oc2ccc3ccccc3c21 | 70.0* | 2.0 | 0.3 | 12.8 | -2.3
Cc1cc(C)cc(OCc2ccc(C(=O)O)o2)c1 | 47.7 | 5.2 | 0.9 | -1.6 | 1.2
CCCN(CCC)Cc1c(C(=O)NN=CCCc2ccccc2)nnn1-c1nonc1N | . | 3.1 | . | . | .
CCC/C=N/NC(=O)c1cccc(Br)c1 | 4.2 | . | 2.4 | -1.5 | -1.2
Fc1ccc(C2=NOC(c3nnc(-c4ccccc4)o3)C2)cc1 (stereo not drawn) | -4.2 | 1.8 | 5.6 | -0.6 | 2.3
Cc1[nH]c2ccc(F)cc2c1CCN(Cc1ccco1)C(=S)NC(C)(C)C | 80.8* | 0.9 | -1.4 | 3.5 | -5.4
COc1ccc(Nc2nc(Cl)nc(Nc3ccc(OC)cc3)n2)cc1 | 71.2* | 3.9 | -3.2 | 1.1 | 0.6
CC1CCCCC1NC(=O)CON=Cc1ccccc1OC(F)F (stereo not drawn) | . | 2.9 | . | . | .
COc1cc(S(=O)(=O)Nc2ccc(C)cc2)ccc1N=Cc1c(C)c(C#N)c(=O)n(C)c1O | 74.2* | . | -0.9 | 0.4 | 13.0
CCOC(=O)N1CCN(c2ncnc3c2[nH]c2ccc(F)cc23)CC1 | 71.0* | -17.2 | -1.4 | 3.9 | 1.8
O=S1CCC(=NO)c2ccccc21 (stereo not drawn) | . | 0.0 | . | . | .
COCCCN1CN(S(=O)(=O)c2ccc(Cl)cc2)c2nc3ccccc3nc21 | 93.0* | -8.6 | 4.1 | -1.4 | -2.3
O=S(=O)(c1ccc(F)cc1)N(CCO)CC(O)Cn1c2ccccc2c2ccccc21 (stereo not drawn) | 72.6* | 1.5 | 0.7 | -0.2 | 4.8
S=C(NNc1ccnc2cc(Cl)ccc12)Nc1ccccc1Cl | 95.7* | 6.9 | -1.4 | 22.9 | 5.6
CC(C)CCNC(=O)c1ccc(CSCc2cccc(F)c2)o1 | 90.3* | 1.5 | 3.1 | -1.3 | -2.5
O=C(Nc1ccccc1Cl)ON=C(c1ccccc1)c1ccccn1 | . | 3.2 | . | . | .
CCN(CC)C(=O)CSc1nnc([C@@H](N)Cc2ccccc2)o1 | -9.4 | 1.9 | 44.2* | 0.8 | -1.2
CCOc1ccccc1C=NNC(=O)CNC(=O)c1cccs1 | . | 1.6 | . | . | .
O=C(CCCCn1c(=O)[nH]c2ccccc2c1=O)N1CCN(c2cccc(C(F)(F)F)c2)CC1 | 88.3* | 3.4 | 1.7 | 2.0 | 2.6
Cc1ccc(-c2nnc(N3CCC(C)CC3)c3ccccc23)cc1C | 90.3* | -1.4 | 0.6 | 2.0 | 7.4
Cc1ccc(S(=O)(=O)NCC(=O)Nc2ccc(C(F)(F)F)cc2)cc1 | 92.1* | 1.9 | 2.0 | -0.1 | -1.7
Cc1ccccc1N=Nc1ccc(O)c2ncccc12 | 105.6* | 3.1 | 10.1 | . | .
CCN(CC(O)Cn1c2ccccc2c2ccccc21)S(=O)(=O)c1ccc(F)cc1 (stereo not drawn) | 70.1* | 1.0 | -2.3 | 0.5 | -0.9
O=C(/C=C/c1cccc(Cl)c1)Nc1ncccn1 | 16.6 | 3.6 | 2.9 | 3.9 | 2.5
SMILES | CHOP inh | UCH37 DUB inh | CTSL1 counter | CHOP UPR activ | XBP1 UPR activ
Oc1ccc(C(c2nnnn2C2CCCC2)N2CCc3ccccc3C2)cc1 (stereo not drawn) | 88.1* | 6.2 | 4.3 | 0.8 | 0.6
Cc1[nH]c2ccccc2c1C=NNc1nc(N2CCCCC2)nc(N2CCCCC2)n1 | . | 4.6 | . | . | .
CC(=NNC(=O)CN(c1ccc(Oc2ccccc2)cc1)S(C)(=O)=O)C(C)(C)C | . | 1.5 | . | . | .
Cc1cc(=O)[nH]c(NN=Cc2cc(C)n(CC(F)(F)F)c2C)n1 | . | -0.9 | . | . | .
CC(=O)N(CCC(c1ccco1)C(C)C)Cc1ccc(OC(C)C)cc1 (stereo not drawn) | 2.5 | 1.9 | 17.2* | -0.2 | -1.6
O=C(Nc1ccc(S(=O)(=O)N2CCCC2)cc1)c1ccc(CN2CCc3ccccc3C2)cc1 | 70.0* | 3.6 | -0.1 | 6.5 | -1.0
Cc1ccc(/C=C/C(=O)N2CCCC(C)C2)cc1 (stereo not drawn) | 32.0 | 3.1 | -0.1 | 1.5 | -3.4

From PubChem BioAssay
